Laboratory results from ChEMBL document CHEMBL3091288, “Fluorine Scanning by Nonselective Fluorination: Enhancing Raf/MEK Inhibition while Keeping Physicochemical Properties” (ACS Med Chem Lett, 2013).
Converted amounts (≈) assume the structure as drawn.

Legend:
[1] = AUC (0 to 24 hrs) in BALB-nu/nu mouse at 100 mg/kg, po by LC-MS/MS analysis; assay type: ADME, organism-based; design: time < 24 hr, dose 100 mg/kg, route oral; settings: plasma
How it was run: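 Mice received a single oral dose of 100 mg/kg, formulated as a solution in 5% DMSO, 5% Cremophor EL, 15% PEG400, 15% HPCD and 60% water. Plasma exposure was evaluated over 24 h.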

[2] = AUC (0 to 24 hrs) in BALB-nu/nu mouse at 50 mg/kg, po by LC-MS/MS analysis; assay type: ADME, organism-based; design: time < 24 hr, dose 50 mg/kg, route oral; settings: plasma
[3] = target: RAF proto-oncogene serine/threonine-protein kinase (Homo sapiens, UniProt P04049); test: Inhibition of C-Raf (unknown origin) assessed as phosphorylation of MEK1 after 45 mins by TR-FRET assay
[4] = tested on: HCT-116; test: Antiproliferative activity against human HCT116 cells assessed as cell viability after 96 hrs by cell counting kit-8 assay; assay type: functional, cell-based; settings: HCT-116, 96 h
[5] = Solubility of the compound in fasted state simulated intestinal fluid measured after overnight incubation by UV-HPLC analysis; assay type: ADME
[6] = target: Dual specificity mitogen-activated protein kinase kinase 1 (Homo sapiens, UniProt Q02750); test: Inhibition of MEK1 (unknown origin) assessed as phosphorylation of Erk2 preincubated for 30 mins followed by FAM-Erktide addition measured after 60 mins by IMAP fluorescence polarization assay
[7] = tested on: Liver microsome; test: Clearance in human liver microsomes at 5 uM by LC-MS/MS analysis; assay type: ADME
[8] = Permeability of the compound at pH 6.5 by PAMPA; assay type: ADME; settings: read-out: permeability
[9] = target: hERG (KCNH2) (Homo sapiens, UniProt Q12809); test: Inhibition of human ERG expressed in CHO cells at 10 uM by patch clamp assay relative to control; assay type: cell-based; settings: CHO cells expressing human ERG
Sequence of hERG (KCNH2) (Q12809 whole entry): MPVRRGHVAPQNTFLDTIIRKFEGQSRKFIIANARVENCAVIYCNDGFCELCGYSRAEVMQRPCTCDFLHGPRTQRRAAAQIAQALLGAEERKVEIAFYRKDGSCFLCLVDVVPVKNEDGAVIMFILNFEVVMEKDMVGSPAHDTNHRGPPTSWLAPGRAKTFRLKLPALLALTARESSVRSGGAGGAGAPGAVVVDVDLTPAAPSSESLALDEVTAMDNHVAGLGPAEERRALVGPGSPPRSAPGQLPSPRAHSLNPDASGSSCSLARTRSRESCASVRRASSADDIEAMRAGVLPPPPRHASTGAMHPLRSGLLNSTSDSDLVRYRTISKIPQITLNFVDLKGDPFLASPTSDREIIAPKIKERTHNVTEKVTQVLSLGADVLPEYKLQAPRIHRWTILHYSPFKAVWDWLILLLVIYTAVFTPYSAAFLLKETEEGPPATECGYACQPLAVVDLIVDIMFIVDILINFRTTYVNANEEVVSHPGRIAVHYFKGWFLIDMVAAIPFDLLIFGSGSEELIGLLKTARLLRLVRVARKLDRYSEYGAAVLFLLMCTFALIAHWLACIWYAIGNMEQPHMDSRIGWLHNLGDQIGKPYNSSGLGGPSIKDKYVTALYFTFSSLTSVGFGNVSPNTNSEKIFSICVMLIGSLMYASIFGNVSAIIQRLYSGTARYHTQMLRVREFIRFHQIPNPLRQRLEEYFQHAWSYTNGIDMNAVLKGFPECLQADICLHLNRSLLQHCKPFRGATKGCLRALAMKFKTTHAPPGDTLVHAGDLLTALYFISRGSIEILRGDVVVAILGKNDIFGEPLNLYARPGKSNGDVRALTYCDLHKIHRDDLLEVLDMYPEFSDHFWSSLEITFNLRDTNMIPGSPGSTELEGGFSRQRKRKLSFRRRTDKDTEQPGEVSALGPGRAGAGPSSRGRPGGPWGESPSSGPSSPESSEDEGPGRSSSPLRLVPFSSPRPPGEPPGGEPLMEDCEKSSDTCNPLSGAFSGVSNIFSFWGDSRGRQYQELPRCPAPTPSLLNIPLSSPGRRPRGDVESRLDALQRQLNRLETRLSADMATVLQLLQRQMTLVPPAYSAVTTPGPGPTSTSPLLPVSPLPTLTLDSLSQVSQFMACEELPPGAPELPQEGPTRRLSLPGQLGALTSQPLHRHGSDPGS

Sequence of RAF proto-oncogene serine/threonine-protein kinase (P04049 whole entry): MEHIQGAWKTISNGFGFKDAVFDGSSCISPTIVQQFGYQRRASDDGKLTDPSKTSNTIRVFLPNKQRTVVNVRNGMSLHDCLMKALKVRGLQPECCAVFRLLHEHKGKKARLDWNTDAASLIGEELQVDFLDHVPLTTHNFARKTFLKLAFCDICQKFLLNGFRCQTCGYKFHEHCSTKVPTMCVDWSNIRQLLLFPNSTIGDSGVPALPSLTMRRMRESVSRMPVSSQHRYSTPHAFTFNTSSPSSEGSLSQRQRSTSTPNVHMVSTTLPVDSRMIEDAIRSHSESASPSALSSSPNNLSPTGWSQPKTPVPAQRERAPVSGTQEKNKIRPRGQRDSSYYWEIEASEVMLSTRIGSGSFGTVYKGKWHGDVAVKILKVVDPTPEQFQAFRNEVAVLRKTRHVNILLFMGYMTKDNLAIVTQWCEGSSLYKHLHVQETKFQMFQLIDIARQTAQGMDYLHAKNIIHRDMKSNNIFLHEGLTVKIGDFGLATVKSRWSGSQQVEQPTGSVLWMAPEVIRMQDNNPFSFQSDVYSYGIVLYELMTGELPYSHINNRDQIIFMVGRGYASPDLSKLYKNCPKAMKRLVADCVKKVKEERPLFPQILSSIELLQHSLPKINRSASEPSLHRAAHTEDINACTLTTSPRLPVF
Sequence of Dual specificity mitogen-activated protein kinase kinase 1 (Q02750 whole entry): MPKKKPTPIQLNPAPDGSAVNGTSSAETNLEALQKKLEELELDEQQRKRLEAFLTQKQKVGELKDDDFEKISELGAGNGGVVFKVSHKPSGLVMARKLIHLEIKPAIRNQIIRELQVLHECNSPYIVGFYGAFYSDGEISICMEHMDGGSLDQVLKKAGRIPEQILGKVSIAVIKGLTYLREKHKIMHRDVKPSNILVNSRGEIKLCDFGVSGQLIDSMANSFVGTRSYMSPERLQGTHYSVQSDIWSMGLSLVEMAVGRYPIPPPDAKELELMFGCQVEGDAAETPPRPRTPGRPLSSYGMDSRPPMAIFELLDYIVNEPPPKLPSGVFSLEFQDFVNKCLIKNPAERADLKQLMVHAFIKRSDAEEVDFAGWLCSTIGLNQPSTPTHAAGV

Row | Structure (SMILES) | AUC(0-t) at 24 h [1] | AUC(0-t) at 24 h [2] | IC50 [3] | IC50 [4] | solubility [5] | IC50 [6] | CLH [7] | Papp [8] | inhibition at 10 µM [9]
1 | CNS(=O)(=O)[N-]c1cccc(Cc2c(C)c3ccc(Oc4nccs4)cc3oc2=O)c1F.[Na+] | 366 µM·h | – | – | – | – | – | – | – | –
2 | CNS(=O)(=O)[N-]c1cccc(Cc2c(C)c3ccc(Oc4nccs4)cc3oc2=O)c1.[Na+] | 190 µM·h | – | – | – | – | – | – | – | –
3 | CNS(=O)(=O)[N-]c1cccc(Cc2c(C)c3ccc(OC(=O)N(C)C)cc3oc2=O)c1F.[Na+] | 70 µM·h | – | – | – | – | – | – | – | –
4 | CNS(=O)(=O)[N-]c1cccc(Cc2c(C)c3ccc(OC(=O)N(C)C)cc3oc2=O)c1.[Na+] | 78 µM·h | – | – | – | – | – | – | – | –
5 | Cc1c(Cc2cccc([N-]S(N)(=O)=O)c2)c(=O)oc2cc(OC(=O)N(C)C)ccc12.[Na+] | 104 µM·h | – | – | – | – | – | – | – | –
6 | Cc1c(Cc2cccc([N-]S(N)(=O)=O)c2F)c(=O)oc2cc(OC(=O)N(C)C)ccc12.[Na+] | – | 40 µM·h | – | – | – | – | – | – | –
7 | CNS(=O)(=O)Nc1cccc(Cc2c(C)c3ccc(Oc4nccs4)cc3oc2=O)c1F | – | – | 0.063 µM | 0.011 µM | 0.015 mg/mL (≈ 31.5 µM) | 0.026 µM | 9 µL/min/mg | 30 nm/s | –
8 | CNS(=O)(=O)Nc1cccc(Cc2c(C)c3ccc(Oc4ncccn4)cc3oc2=O)c1C | – | – | 3.6 µM | 0.33 µM | < 0.004 mg/mL | 4.2 µM | – | – | –
9 | CNS(=O)(=O)Nc1cccc(Cc2c(C)c3cc(I)c(OC(=O)N(C)C)cc3oc2=O)c1 | 16 µM·h | – | 0.025 µM | 0.008 µM | 0.008 mg/mL (≈ 14 µM) | 0.005 µM | 33 µL/min/mg | – | –
10 | CNS(=O)(=O)Nc1cccc(Cc2c(C)c3cc(C)c(OC(=O)N(C)C)cc3oc2=O)c1 | 18 µM·h | – | 0.078 µM | 0.022 µM | 0.011 mg/mL (≈ 23.9 µM) | 0.029 µM | 17 µL/min/mg | – | –
11 | C#Cc1cc2c(C)c(Cc3cccc(NS(=O)(=O)NC)c3)c(=O)oc2cc1OC(=O)N(C)C | – | – | 0.07 µM | 0.14 µM | 0.021 mg/mL (≈ 44.7 µM) | 0.1 µM | – | – | –
12 | CNS(=O)(=O)Nc1cccc(Cc2c(C)c3cc(C#N)c(OC(=O)N(C)C)cc3oc2=O)c1 | 39 µM·h | – | 0.055 µM | 0.024 µM | 0.04 mg/mL (≈ 85 µM) | 0.085 µM | 15 µL/min/mg | – | –
13 | Cc1c(Cc2cc(NS(N)(=O)=O)ccc2F)c(=O)oc2cc(OC(=O)N(C)C)ccc12 | 176 µM·h | – | 0.83 µM | 0.95 µM | 0.009 mg/mL (≈ 20 µM) | 0.94 µM | 6 µL/min/mg | 50 nm/s | –
14 | Cc1c(Cc2ccc(F)c(NS(N)(=O)=O)c2)c(=O)oc2cc(OC(=O)N(C)C)ccc12 | – | – | 1.1 µM | 0.61 µM | 0.037 mg/mL (≈ 82.3 µM) | 0.044 µM | 6 µL/min/mg | 60 nm/s | –
15 | Cc1c(Cc2cccc(NS(N)(=O)=O)c2F)c(=O)oc2cc(OC(=O)N(C)C)ccc12 | – | – | 0.013 µM | 0.018 µM | 0.273 mg/mL (≈ 607 µM) | 0.053 µM | 6 µL/min/mg | 60 nm/s | –
16 | Cc1c(Cc2cccc(NS(N)(=O)=O)c2)c(=O)oc2cc(OC(=O)N(C)C)c(F)cc12 | – | 61 µM·h | 0.18 µM | 0.087 µM | 0.114 mg/mL (≈ 254 µM) | 0.11 µM | 6 µL/min/mg | 50 nm/s | –
17 | Cc1c(Cc2cccc(NS(N)(=O)=O)c2)c(=O)oc2c(F)c(OC(=O)N(C)C)ccc12 | – | – | 0.12 µM | 0.14 µM | – | 0.24 µM | – | – | –
18 | CN(C)C(=O)Oc1ccc2c(CF)c(Cc3cccc(NS(N)(=O)=O)c3)c(=O)oc2c1 | 84 µM·h | – | 0.22 µM | 0.2 µM | 0.014 mg/mL (≈ 31.1 µM) | 0.06 µM | 7 µL/min/mg | 40 nm/s | –
19 | CNS(=O)(=O)Nc1cccc(Cc2c(C)c3ccc(OC(=O)N(C)C)cc3oc2=O)c1 | – | – | 0.3 µM | 0.024 µM | 0.032 mg/mL (≈ 71.8 µM) | 0.11 µM | 20 µL/min/mg | 60 nm/s | –
20 | CNS(=O)(=O)Nc1ccc(F)c(Cc2c(C)c3ccc(OC(=O)N(C)C)cc3oc2=O)c1 | 75 µM·h | – | 2.4 µM | 0.55 µM | 0.051 mg/mL (≈ 110 µM) | 2.9 µM | 22 µL/min/mg | 50 nm/s | –
21 | CNS(=O)(=O)Nc1cccc(Cc2c(C)c3ccc(OC(=O)N(C)C)cc3oc2=O)c1F | – | – | 0.008 µM | 0.009 µM | 0.081 mg/mL (≈ 175 µM) | 0.038 µM | 13 µL/min/mg | 50 nm/s | –
22 | CNS(=O)(=O)Nc1cccc(Cc2c(C)c3cc(F)c(OC(=O)N(C)C)cc3oc2=O)c1 | 99 µM·h | – | – | 0.022 µM | 0.055 mg/mL (≈ 119 µM) | 0.064 µM | 13 µL/min/mg | 50 nm/s | –
23 | CNS(=O)(=O)Nc1cccc(Cc2c(CF)c3ccc(OC(=O)N(C)C)cc3oc2=O)c1 | 86 µM·h | – | 0.12 µM | 0.03 µM | 0.072 mg/mL (≈ 155 µM) | 0.066 µM | 22 µL/min/mg | 40 nm/s | –
24 | CNS(=O)(=O)Nc1cccc(Cc2c(C)c3ccc(Oc4ncccn4)cc3oc2=O)c1 | 223 µM·h | – | > 10 µM | 0.19 µM | 0.029 mg/mL (≈ 64.1 µM) | 0.81 µM | 20 µL/min/mg | 60 nm/s | –
25 | CNS(=O)(=O)Nc1cccc(Cc2c(C)c3ccc(Oc4ncccn4)cc3oc2=O)c1F | 425 µM·h | – | 0.023 µM | 0.017 µM | 0.013 mg/mL (≈ 27.6 µM) | 0.097 µM | 7 µL/min/mg | 60 nm/s | 25%
26 | CNS(=O)(=O)Nc1cccc(Cc2c(C)c3ccc(Oc4nccs4)cc3oc2=O)c1 | – | – | 1.5 µM | 0.16 µM | 0.009 mg/mL (≈ 19.7 µM) | 0.059 µM | 24 µL/min/mg | 20 nm/s | –
